Laboratory results taken from PMC4291750 (Journal of the American Chemical Society, 2014).

Key:
[1] = test system: PSMA-expressing RM1.PGLS cells phagocytosed by IFN-γ-primed U937 cells; experiment: Cell phagocytosis assay; format: cell-based, murine
Outline: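 RM1.PGLS targets were stained adherent with DiO (final 1.9 μM), detached with 0.5 mM EDTA/EGTA and checked by trypan blue. 1.25×10^4 targets and 10^5 IFN-γ-primed, DiD-stained U937 (E:T 8:1; range 2:1–20:1 also tested) in Assay Media, ±test compound ±inhibitors. Spun 200 rcf 2 min, 1 h at 37 °C, then flow cytometry. % targets phagocytosed minus background. Imaging-cytometry counterpart: formaldehyde-fixed, CD14/CD11b-APC plus Hoechst, events scored as cup or engulfment. Dunnett ANOVA versus no compound.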

[2] = test system: PSMA-coated beads phagocytosed by IFN-γ-primed U937 cells; experiment: Bead phagocytosis assay; format: cell-based
Outline: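 Effectors were U937 cells primed 72 h with IFN-γ (final 2 ng/mL, medium changed daily) and stained with DiD (final 1.9 μM, 30 min, 37 °C). Targets were 6 μm fluorescent streptavidin beads loaded with avi-tagged PSMA. 4×10^4 beads and 10^5 effectors (E:T 2.5:1) in phenol-free RPMI/10% low-IgG FBS, ±test compound ±competitor (PSMA ligand or anti-FcγRI antibody). Spun 200 rcf 2 min, 37 °C 1 h, stopped on ice, flow cytometry. % targets phagocytosed minus no-compound background; mean of ≥duplicates ±SD.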

RM1-hPSMA cells = experiment: Compound cytotoxicity assay; format: cell-based, murine; conditions: cell index over 24 hours, vs 1% DMSO
Outline: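 12 500 RM1-hPSMA cells per well were plated 36 h beforehand in DMEM (4.5 g/L glucose, 10% FBS, pen/strep, 2 mM glutamine, 1 mM pyruvate). Impedance cell index was recorded at 37 °C, 5% CO2, with cell-free medium as background. At time 0 medium was replaced with test compound at various concentrations, 1% DMSO vehicle or 3% Triton. Readings every 2 min for 3 h, then every 10 min for 21 h.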

[3] = test system: IFN-γ-primed U937 cells with PSMA-coated beads; experiment: ROS production; format: cell-based
Outline: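 U937 cells primed 72 h with IFN-γ (final 2 ng/mL, daily medium change). 3×10^5 cells/mL in phenol-free RPMI/10% low-IgG FBS mixed with test compound, with or without 10^5 PSMA-coated beads/mL. 2.5 mM lucigenin solution added (stock). Plate spun 200 rcf 2 min. Chemiluminescence read every 2 min for 60–90 min; peak luminescence taken. Mean of ≥duplicates ±SD.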

[4] = test system: isogenic PSMA-negative RM1 tumor line; experiment: Cell phagocytosis assay, PSMA-negative control; format: cell-based, murine; conditions: U937 effector cells

Row | SMILES | effect of competitor on SyAM-P3-induced cell phagocytosis ([1]; RM1.PGLS targets) | effect of competitor on SyAM-P3-induced bead phagocytosis ([2]; 50 nM SyAM-P3) | effect of competitor on SyAM-P1-induced bead phagocytosis ([2]; SyAM-P1-induced effector responses) | phagocytosis of PSMA-expressing RM1.PGLS cells ([1]; U937 effector cells) | cytotoxicity in the absence of effector cells (RM1-hPSMA cells) | ROS production in the absence of target beads ([3]; no PSMA-labeled beads) | superoxide burst response ([3]; with PSMA-coated beads, lucigenin chemiluminescence) | phagocytosis of PSMA-negative RM1 cells [4] | phagocytosis of PSMA-coated beads, comparison between SyAMs ([2]; primed U937 effector cells)
1 | O=C(O)CCC(CP(=O)(O)O)C(=O)O (stereo not drawn) [2-PMPA] | suppressed | suppressed in a concentration-dependent manner | abrogated | – | – | – | – | – | –
2 | CC(=O)N[C@H](C(=O)N[C@@H](CC(N)=O)C(=O)N[C@@H](CO)C(=O)N[C@H]1CSSC[C@@H](C(=O)NCC(=O)N[C@@H](CC(=O)O)C(=O)N[C@@H](CC(=O)O)C(=O)N[C@@H](CCCCNC(=O)CCCC(=O)NCCOCCOCCOCC(=O)NCCCC[C@H](NC(=O)COCCOCCOCCNC(=O)CCCC(=O)NCCCC[C@H](NC(=O)[C@H](CC(=O)O)NC(=O)[C@H](CC(=O)O)NC(=O)CNC(=O)[C@@H]2CSSC[C@H](NC(=O)[C@H](CO)NC(=O)[C@H](CC(N)=O)NC(=O)[C@@H](NC(C)=O)C(C)C)C(=O)N[C@@H](CC(C)C)C(=O)N[C@@H](CC(C)C)C(=O)N[C@@H](CC(C)C)C(=O)N3CCC[C@H]3C(=O)N[C@@H](CC(N)=O)C(=O)N[C@@H](CC(C)C)C(=O)N[C@@H](CC(C)C)C(=O)NCC(=O)N2)C(=O)N[C@@H](CCCCNC(=O)CCCC[C@@H]2SC[C@@H]3NC(=O)N[C@@H]32)C(N)=O)C(=O)NCc2cn(-c3cc(C(=O)NCCCCCC(=O)NCCCCCC(=O)NCCCCCC(=O)NCCCCCC(=O)NCCCCCC(=O)NCCCCCC(=O)NCc4cn(CCCC[C@H](NC(=O)N[C@@H](CCC(=O)O)C(=O)O)C(=O)O)nn4)cc(C(=O)NCCCCCC(=O)NCCCCCC(=O)NCCCCCC(=O)NCCCCCC(=O)NCCCCCC(=O)NCCCCCC(=O)NCc4cn(CCCC[C@H](NC(=O)N[C@@H](CCC(=O)O)C(=O)O)C(=O)O)nn4)c3)nn2)C(=O)N[C@@H](CCCCNC(=O)CCCC[C@@H]2SC[C@@H]3NC(=O)N[C@@H]32)C(N)=O)NC(=O)CNC(=O)[C@H](CC(C)C)NC(=O)[C@H](CC(C)C)NC(=O)[C@H](CC(N)=O)NC(=O)[C@@H]2CCCN2C(=O)[C@H](CC(C)C)NC(=O)[C@H](CC(C)C)NC(=O)[C@H](CC(C)C)NC1=O)C(C)C [SyAM-P3] | – | – | – | significant levels of target cell phagocytosis | non-cytotoxic | required the presence of PSMA-labeled beads | both more potent and more efficacious than earlier-generation molecules | only minimal levels of phagocytosis | both more potent and more efficacious than earlier-generation molecules
